In ChEMBL document CHEMBL1671834, “Novel 3-aryl indoles as progesterone receptor antagonists for uterine fibroids” (ACS Med Chem Lett, 2011):
The source made the active and inactive calls. No cut-off for these calls is given here.

What was measured:
Progesterone receptor [1] = biological target: T1, Progesterone receptor (Homo sapiens, UniProt P06401); test: Displacement of [3H]methyltrienolone from human progesterone receptor expressed in HEK293 cells; type: cell-based
T1 sequence (P06401 whole entry): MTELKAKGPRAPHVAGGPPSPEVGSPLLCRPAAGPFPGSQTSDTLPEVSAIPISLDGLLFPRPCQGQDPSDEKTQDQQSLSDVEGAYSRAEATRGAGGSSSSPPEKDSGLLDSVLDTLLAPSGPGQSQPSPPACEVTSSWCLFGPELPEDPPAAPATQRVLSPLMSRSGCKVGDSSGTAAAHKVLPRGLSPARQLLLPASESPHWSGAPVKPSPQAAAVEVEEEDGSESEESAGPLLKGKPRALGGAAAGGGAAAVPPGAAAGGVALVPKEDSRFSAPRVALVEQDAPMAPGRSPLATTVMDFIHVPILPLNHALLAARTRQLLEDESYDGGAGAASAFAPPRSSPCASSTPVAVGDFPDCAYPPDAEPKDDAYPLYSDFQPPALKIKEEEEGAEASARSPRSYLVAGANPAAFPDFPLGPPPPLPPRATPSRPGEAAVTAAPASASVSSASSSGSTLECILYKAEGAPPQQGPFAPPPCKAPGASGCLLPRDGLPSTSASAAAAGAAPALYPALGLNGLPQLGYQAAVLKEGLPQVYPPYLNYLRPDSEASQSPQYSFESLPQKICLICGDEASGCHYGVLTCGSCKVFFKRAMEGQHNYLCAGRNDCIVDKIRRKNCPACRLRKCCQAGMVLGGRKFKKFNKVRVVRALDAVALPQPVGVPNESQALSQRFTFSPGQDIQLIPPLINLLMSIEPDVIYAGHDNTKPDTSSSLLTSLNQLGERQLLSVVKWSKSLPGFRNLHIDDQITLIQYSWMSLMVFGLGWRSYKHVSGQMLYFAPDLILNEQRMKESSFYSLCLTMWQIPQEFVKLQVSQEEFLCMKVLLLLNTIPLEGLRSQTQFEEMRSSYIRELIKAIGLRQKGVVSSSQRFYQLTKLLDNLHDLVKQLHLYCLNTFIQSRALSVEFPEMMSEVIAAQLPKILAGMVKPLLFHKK
In short: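 Competitive binding to recombinant full-length human receptors against tritium-labelled standards. Values are geometric means of at least duplicate determinations.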

Androgen receptor = biological target: T2, Androgen receptor (Homo sapiens, UniProt P10275); test: Displacement of [3H]methyltrienolone from human androgen receptor expressed in HEK293 cells; type: cell-based
T2 sequence (P10275 whole entry): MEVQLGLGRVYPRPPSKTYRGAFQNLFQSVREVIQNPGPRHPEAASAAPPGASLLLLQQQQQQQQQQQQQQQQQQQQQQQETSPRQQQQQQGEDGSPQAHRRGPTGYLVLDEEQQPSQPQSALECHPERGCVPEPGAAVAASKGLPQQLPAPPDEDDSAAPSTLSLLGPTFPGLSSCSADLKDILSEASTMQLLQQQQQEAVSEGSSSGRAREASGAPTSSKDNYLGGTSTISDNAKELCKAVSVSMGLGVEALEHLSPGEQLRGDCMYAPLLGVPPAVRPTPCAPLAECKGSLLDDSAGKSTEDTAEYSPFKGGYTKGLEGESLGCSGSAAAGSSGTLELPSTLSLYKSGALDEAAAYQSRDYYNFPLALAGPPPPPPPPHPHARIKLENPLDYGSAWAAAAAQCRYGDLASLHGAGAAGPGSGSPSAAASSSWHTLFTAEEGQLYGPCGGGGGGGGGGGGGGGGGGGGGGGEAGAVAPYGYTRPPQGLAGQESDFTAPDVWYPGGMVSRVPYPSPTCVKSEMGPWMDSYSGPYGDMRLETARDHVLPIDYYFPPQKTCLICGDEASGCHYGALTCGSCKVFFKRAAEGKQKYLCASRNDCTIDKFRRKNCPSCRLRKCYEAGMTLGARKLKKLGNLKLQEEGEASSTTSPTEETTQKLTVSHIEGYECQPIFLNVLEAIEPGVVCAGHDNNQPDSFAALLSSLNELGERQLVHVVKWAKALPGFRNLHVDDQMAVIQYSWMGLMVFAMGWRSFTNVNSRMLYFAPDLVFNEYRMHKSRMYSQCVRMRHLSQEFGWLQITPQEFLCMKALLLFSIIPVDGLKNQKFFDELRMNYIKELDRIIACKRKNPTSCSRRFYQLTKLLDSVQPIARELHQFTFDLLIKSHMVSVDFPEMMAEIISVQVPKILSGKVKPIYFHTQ

Progesterone receptor [2] = biological target: T1, Progesterone receptor; test: Antagonist activity at human progesterone receptor expressed in HEK293 cells assessed as inhibition of […]-induced transcriptional activity by GRE-driven luciferase reporter gene assay; type: functional, cell-based
In short: (§1)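 Transcription assay in HEK293 cells cotransfected with full-length human receptor. Values are geometric means of at least duplicate determinations.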

[3] = biological target: T3, Progesterone receptor (Homo sapiens) (UniProt P06401); test: Antagonist activity at human progesterone receptor expressed in HEK293 cells assessed as inhibition of […]-induced transcriptional activity by GRE-driven luciferase reporter gene assay relative to untreated control; type: functional, cell-based; set-up: concentration or dose not given beside the values; conditions: concentration not given here; in short: as §1
T3 sequence (whole entry): T1 sequence (P06401 whole entry)

[4] = biological target: T4, Mineralocorticoid receptor (Homo sapiens) (UniProt P08235); test: Antagonist activity at human mineralocorticoid receptor expressed in HEK293 cells assessed as inhibition of […]-induced transcriptional activity by GRE-driven luciferase reporter gene assay relative to untreated control; type: functional, cell-based; set-up: concentration or dose not given beside the values; conditions: concentration not given here; in short: as §1
T4 sequence (whole entry): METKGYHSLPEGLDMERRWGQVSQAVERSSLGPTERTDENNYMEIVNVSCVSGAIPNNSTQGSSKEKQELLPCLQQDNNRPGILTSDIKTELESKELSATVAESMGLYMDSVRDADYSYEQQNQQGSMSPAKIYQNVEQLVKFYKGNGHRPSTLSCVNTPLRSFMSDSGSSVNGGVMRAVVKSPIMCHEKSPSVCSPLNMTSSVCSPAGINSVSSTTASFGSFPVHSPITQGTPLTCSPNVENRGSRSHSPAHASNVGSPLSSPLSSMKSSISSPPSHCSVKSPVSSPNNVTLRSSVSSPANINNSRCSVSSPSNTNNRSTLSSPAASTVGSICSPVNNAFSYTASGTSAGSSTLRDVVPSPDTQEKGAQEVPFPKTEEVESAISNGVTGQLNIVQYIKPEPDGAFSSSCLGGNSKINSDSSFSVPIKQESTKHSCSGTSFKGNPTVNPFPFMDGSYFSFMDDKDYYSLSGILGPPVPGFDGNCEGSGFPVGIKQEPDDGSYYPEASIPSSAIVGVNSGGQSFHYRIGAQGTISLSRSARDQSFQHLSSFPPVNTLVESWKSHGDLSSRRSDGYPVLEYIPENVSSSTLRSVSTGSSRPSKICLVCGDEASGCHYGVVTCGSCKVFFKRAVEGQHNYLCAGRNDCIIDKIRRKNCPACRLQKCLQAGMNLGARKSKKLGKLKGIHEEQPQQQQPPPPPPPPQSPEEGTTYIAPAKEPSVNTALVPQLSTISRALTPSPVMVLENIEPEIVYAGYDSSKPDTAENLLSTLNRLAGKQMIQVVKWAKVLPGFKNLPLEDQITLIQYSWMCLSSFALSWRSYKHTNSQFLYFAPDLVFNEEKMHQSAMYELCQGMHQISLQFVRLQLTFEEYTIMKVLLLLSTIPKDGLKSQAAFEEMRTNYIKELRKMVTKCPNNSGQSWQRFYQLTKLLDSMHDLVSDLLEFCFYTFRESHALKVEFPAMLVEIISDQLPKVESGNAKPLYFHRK

Rattus norvegicus = test: Antagonist activity at progesterone receptor in orally dosed ovariectomized Sprague-Dawley rat assessed as reversal of R5020-induced down-regulation of estradiol-induced increase in complement 3 mRNA expression by C3 rat uterine assay; type: functional; conditions: po
In short: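 Ovariectomized rats dosed orally (mg/kg dose response). Estrogen (E2, 0.05 mg/kg) induces complement C3 mRNA in uterus. Progestin R5020 (0.1 mg/kg) down-regulates it. Read-out is reversal of the R5020 effect, expressed as fold over asoprisnil (5 mg/kg). ED50 derived from the dose response.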

Oryctolagus cuniculus [5] = test: Antagonist activity at progesterone receptor in estrogen-primed immature New Zealand White rabbit assessed as inhibition of progesterone-induced endometrial transformation at 1 mg/kg, sc by McPhail assay; type: functional, organism-based; set-up: dose 1 mg/kg
In short: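 Immature rabbits primed with estrogen, given progesterone 1 mg/kg with test compound at various sc doses. Endometrial transformation scored by McPhail Index.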

Oryctolagus cuniculus [6] = test: Agonist activity at progesterone receptor in estrogen-primed immature New Zealand White rabbit assessed as stimulation of progesterone-induced endometrial transformation at 30 mg/kg, sc by McPhail assay; type: functional, organism-based; set-up: dose 30 mg/kg
In short: (§2)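 Immature rabbits primed with estrogen, dosed sc without progesterone. Endometrial transformation scored by McPhail Index.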

Oryctolagus cuniculus [7] = test: Agonist activity at progesterone receptor in sc dosed estrogen-primed immature New Zealand White rabbit assessed as stimulation of progesterone-induced endometrial transformation by McPhail assay; type: functional, organism-based; in short: as §2

Ki (Progesterone receptor [1])	Ki (Androgen receptor)	IC50 (Progesterone receptor [2])	inhibition [3]	inhibition [4]	Activity (Oryctolagus cuniculus [7])	Structure (SMILES)	ED50 (Rattus norvegicus)	Activity (Oryctolagus cuniculus [5])	Activity (Oryctolagus cuniculus [6])
1.23 µM	0.676 µM	2.02 µM	94.5%	87%	–	C[C@](c1ccc(F)cc1F)(c1c[nH]c2c(NS(C)(=O)=O)cccc12)C1CC1	–	–	–
–	–	–	–	–	–	COC[C@]1(OC)CC[C@H]2[C@@H]3CCC4=CC(=O)CCC4=C3[C@@H](c3ccc(/C=N/O)cc3)C[C@@]21C [ASOPRISNIL]	0.31 mg/kg	Active	Active
–	–	–	–	–	inactive	CC#C[C@]1(O)CC[C@H]2[C@@H]3CCC4=CC(=O)CCC4=C3[C@@H](c3ccc(N(C)C)cc3)C[C@@]21C	–	Active	–
0.464 µM	0.211 µM	0.715 µM	89.7%	62.9%	–	C[C@@](c1ccc(F)cc1F)(c1c[nH]c2c(NS(C)(=O)=O)cccc12)C1CC1	–	–	–
